# Test results as given in publication PMC8799559 (Advances in Therapy, 2021).
# Columns and labels:
# [1] = legacy model, 50 subjects receiving venetoclax + R ref 13; cited from earlier work
# [2] = fixed at legacy model estimate ref 13, cited from earlier work
# [3] = Population pharmacokinetics; type: in vivo, human
# Outline: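 Plasma drug measured by validated LC-MS/MS; LLOQ 2.08 or 2.18 ng/mL. Intensive sampling on cycle 1 day 4 and cycle 2 day 1, pre-dose to 8 h post-dose, plus pre-dose samples on cycle 1 day 8 and cycle 2 day 10. Prior model built on 505 subjects from eight studies applied by nonlinear mixed-effects (FOCEI). Checked by diagnostic plots, VPCs and NPDE.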
# 1L DLBCL = type: in vivo, human; details: all-comers and BCL-2-IHC-positive subpopulations, logistic regression
# Outline: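 Phase 2 1L DLBCL patients (n = 199) given 800 mg test compound on a 10/21-day schedule with R-CHOP. PET-CT complete response assessed at the end-of-treatment visit, 6–8 weeks from day 1 of the last cycle. Logistic regression (logit link) on nominal AUCss; α = 0.05 for the exposure coefficient. Covariates added by forward stepwise selection at α = 0.01.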
# tumor size = details: cited from earlier work
# [4] = phase 3 MURANO study, R/R CLL ref 19; cited from earlier work
# [5] = tested on: circulating lymphocyte counts; details: cited from earlier work
# [6] = food effect on relative bioavailability
smiles,measurement,setting,value
CC1(C)CCC(CN2CCN(c3ccc(C(=O)NS(=O)(=O)c4ccc(NCC5CCOCC5)c([N+](=O)[O-])c4)c(Oc4cnc5[nH]ccc5c4)c3)CC2)=C(c2ccc(Cl)cc2)C1 [venetoclax],Increase of venetoclax CL/F by concomitant R administration,[1],1.21 fold
same,"θCL/F, moderate CYP3A inhibitor",[2]; covariate effect on CL/F,0.84
same,"θCL/F, strong CYP3A inhibitor",[2]; covariate effect on CL/F,0.18
same,"θCL/F,OATP1B3 inhibitor",[2]; covariate effect on CL/F,0.85
same,"θV2/F, CLL/SLL/NHL",[2]; covariate effect on V2/F,1.71
same,"θV2/F,SEX=female",[2]; covariate effect on V2/F,0.68
same,CL/F,[2]; final PopPK model,447 L/day
same,Q/F,[2]; final PopPK model,97.2 L/day
same,V2/F,[2]; final PopPK model,118 L
same,V3/F,[2]; final PopPK model,119 L
same,ka,[2]; first-order absorption rate constant,3.72 day⁻¹
same,"θF1,FOOD=fasting",[2]; [6],0.34
same,"θF1,FOOD=fed",[2]; [6],1.23
same,"θF1,FOOD=high fat",[2]; [6],1.43
same,"θF1,FOOD=moderate fat",[2]; [6],1.31
same,Variability (CV) of CL/F,[2]; inter-individual variability,CV = 39.1%
same,Variability (CV) of F1,[2]; inter-individual variability,CV = 31.2%
same,Variability (CV) of V2/F,[2]; inter-individual variability,CV = 45.3%
same,ω^2CL/F,[2]; inter-individual variance,0.15
same,ω^2F1,[2]; inter-individual variance,0.10
same,ω^2V2/F,[2]; inter-individual variance,0.21
same,σ^2add,"[2]; residual variance, additive",3.07 × 10^–7
same,σ^2prop,"[2]; residual variance, proportional",0.22
same,half-life,"[3]; human, plasma, oral",25.2 h
same,"θV2/F,GO27878 (study effect on V2/F)",[3]; multiplicative CAVALLI study effect relative to legacy model,2.33
same,Association between venetoclax AUCss nominal and PET-CR rates,1L DLBCL,No clear association
same,EC50 for tumor size,tumor size,0.146 µg/mL
same,Increase in CL/F for venetoclax when co-administered with R,[4],7%
same,EC50 for circulating lymphocyte counts,[5],0.00863 µg/mL
